# High-throughput results from PubChem BioAssay.
# TLR4 MyD88 comp – TLR4-MyD88 interaction inhibition in cells. O00206+Q99836. HeLa CL3-4 TLR4/MyD88 BLA complementation, FRET ratio. inhibition, % at 8.4 µM. 200,000 compounds, 0.18% hits. AID 861; in the data active = inhibition above about 25%;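 also: 0% = vehicle and 100% = reference inhibitor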
# TLR9-MyD88 block – inhibitors of human TLR9-MyD88 binding; inhibition, % at 4.98 µM; 340,000 compounds, 0.21% hits; Q9NR96+Q99836; CHO BLA complementation TLR9-MyD88, CCF4 FRET ratio;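 active = inhibition above the mean over all tested compounds plus 3 SD, cut at about 21% in these data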;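 also: 0% = DMSO only wells and 100% = clavulanate BLA inhibitor control wells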
# CHOP inhibitor – CHOP inhibition in unfolded protein response; CHO-K1 CHOP-promoter luciferase, tunicamycin-induced, 15-18 h; inhibition, % at 10 µM; 220,000 compounds, 3.8% hits;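 active = compounds that reduced the stress-induced luciferase reporter signal by more than about 70% of percent inhibition, limit read from the data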;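 also: 0% = tunicamycin plus vehicle and 100% = wells without tunicamycin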
# CHOP UPR activ – activators of apoptotic arm of unfolded protein response (CHOP). CHO-CHOP luciferase reporter, UPR activation, luminescence; percent of tunicamycin response over DMSO baseline. activation, % at 10 µM. 330,000 compounds, 0.34% hits;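 active = at 10 µM dose, activation of 40% or more, normalized to positive control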;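 also: 100% = tunicamycin at 10 µg/mL and 0% = DMSO alone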
#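 System: CHO-CHOP luciferase reporter cell line; amount: 500 cells/well; buffer or medium: F12 medium containing 10% fetal bovine serum; incubation: 6 h compound exposure at 37 °C after overnight seeding; measured by: luciferase luminescence after 10 min with Steady-Glo reagent; evaluation: % reporter activation, DMSO baseline versus tunicamycin full activation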
# NOD2 RIPK2 PPI – blocks binding of human NOD2 to RIPK2. O43353. CHO BLA complementation NOD2-RIPK2, CCF4 ratio. inhibition, % at 4.98 µM. 360,000 compounds, 0.38% hits. AID 624267; in the data active = inhibition above about 21%;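 also: 0% = vehicle only and 100% = reference blocker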
# Target sequence (O43353 whole entry, looked up): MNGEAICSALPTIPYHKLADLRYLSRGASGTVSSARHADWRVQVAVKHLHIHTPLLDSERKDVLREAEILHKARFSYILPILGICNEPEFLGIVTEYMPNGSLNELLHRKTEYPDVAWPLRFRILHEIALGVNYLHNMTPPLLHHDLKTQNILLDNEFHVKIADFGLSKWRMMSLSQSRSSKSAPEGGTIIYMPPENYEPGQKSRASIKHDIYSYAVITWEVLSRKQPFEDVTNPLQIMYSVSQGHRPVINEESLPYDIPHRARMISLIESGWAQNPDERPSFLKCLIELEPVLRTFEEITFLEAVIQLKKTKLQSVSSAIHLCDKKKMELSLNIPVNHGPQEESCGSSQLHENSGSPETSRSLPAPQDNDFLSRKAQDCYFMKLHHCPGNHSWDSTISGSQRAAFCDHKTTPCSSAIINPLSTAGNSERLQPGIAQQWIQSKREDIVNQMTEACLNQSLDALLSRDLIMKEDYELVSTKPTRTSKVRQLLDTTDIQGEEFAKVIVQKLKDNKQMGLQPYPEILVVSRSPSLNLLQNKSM
# XBP1 UPR activ – activators of adaptive arm of unfolded protein response (XBP1); 330,000 compounds, 0.33% hits; activation, % at 20 µM; AID 463104; CHO-XBP1 luciferase reporter, IRE1-XBP1 UPR activation, luminescence; percent of tunicamycin response, DMSO as zero;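 active = versus positive control, 20 µM dose yields 30% or more activation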;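 also: 100% = tunicamycin at 10 µg/mL and 0% = DMSO only wells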
#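 Material – CHO cell line with stable XBP1 luciferase reporter · Buffer or medium – F12 plus 10% FBS · Compound – single point, 20 µM final compound, 1% DMSO · Schedule – 16-18 h cell attachment at 37 °C, then 6 h compound exposure · Signal – Steady-Glo luminescence read · Benchmarks – high control tunicamycin 10 µg/mL final, low control DMSO vehicle only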
# * = called active by the depositor; x = no result shown. The sample as a whole holds a higher share of hits than the screen did.
SMILES,TLR4 MyD88 comp,TLR9-MyD88 block,CHOP inhibitor,CHOP UPR activ,NOD2 RIPK2 PPI,XBP1 UPR activ
Cc1nc(NC(=O)/C=C/c2ccccc2)sc1C(=O)Nc1ccc(Cl)cc1,0,0,88*,4,-3,5
Cc1cc(Nc2ccccc2)nn1C(=O)c1ccc([N+](=O)[O-])cc1,-13,-1,5,1,8,1
COc1cc(/C=C(/C#N)c2nc3ccccc3[nH]2)ccc1Oc1ncccc1[N+](=O)[O-],5,-2,92*,11,2,21
COc1cccc(/C=C2/CN(C)CC3=C2OC(N)=C(C#N)C3c2cccc(OC)c2)c1 (stereo not drawn),7,-7,27,0,-1,-8
O=C(NNS(=O)(=O)c1ccccc1[N+](=O)[O-])c1cc2ccccc2cc1O,x,6,x,0,0,3
COc1ccc2c(c1)CCc1c(C(=O)Nc3ccc(OC)c(OC)c3)noc1-2,-1,8,76*,2,-4,4
CC(=O)Nc1cccc(C(=O)/C=C/c2ccc(/C=C/C(=O)c3cccc(NC(C)=O)c3)cc2)c1,5,x,35,83*,x,15
COC(=O)/C=C/c1cccc([C@H]2[C@@H]3C=CC[C@@H](C)[C@@H]3C(=O)N2Cc2ccccc2)c1,x,-3,x,2,-8,-2
COc1ccc(C)cc1NC(=O)CCN1CC(C)OC(C)C1 (stereo not drawn),4,2,15,0,-10,3
Cc1cc(NC(=O)CCl)n(-c2nc3ccccc3s2)n1,0,2,77*,11,-11,3
CCc1ccc(C2CC(c3ccco3)=NN2S(C)(=O)=O)cc1 (stereo not drawn),4,1,73*,-2,0,-7
COC(=O)c1sc(NC(=O)c2cc(-c3ccccc3)nc3ccccc23)c(C#N)c1C,2,-14,75*,8,7,0
CC1Cc2ccccc2N1C(=O)c1ccc(F)c(S(=O)(=O)N2CCOCC2)c1 (stereo not drawn),x,4,x,-1,-3,-3
CC(C)(C)OC(=O)N1CC2(CCCCC2)CC1Cc1ccc(C(F)(F)F)cc1 (stereo not drawn),x,3,x,x,2,x
Cc1cc(C)cc(Oc2nc(C(F)(F)F)nc3ccccc23)c1,-1,4,72*,0,-8,-1
O=[N+]([O-])c1ccc(O)c(/C=N/Nc2ccc(Cl)nn2)c1,2,-5,75*,19,-3,5
CCCn1c(SCC(=O)Nc2nc3c(s2)CCCC3)nc2c1c(=O)n(C)c(=O)n2C,-6,-2,71*,-2,-5,-1
c1ccc(CNc2nc(-c3ccccc3)nc3ccccc23)cc1,x,4,x,0,-2,0
Cc1ccc(F)c(S(=O)(=O)NC(=O)C2(C)CCN2C(=O)c2ccccc2)c1 (stereo not drawn),x,x,x,x,-5,x
CC(=O)Nc1cccc(-c2ccnc3c2CC(C)(C(=O)Nc2ccc(C(C)C)cc2)O3)c1 (stereo not drawn),x,x,x,x,-3,x
CCC(Sc1nc(C)cc(C)n1)C(=O)Nc1nccs1 (stereo not drawn),x,-6,x,0,-12,-4
CC(=O)c1c2c3c(c(Br)ccc3n(C)c1=O)C(=O)c1ccccc1-2,x,4,x,0,16,0
Cc1cccc(NC(=S)NC(C)(C)CC(C)(C)C)c1,-17,-6,85*,1,-6,2
CCOC(=O)c1cc(-c2ccncc2)nc2c1c(C)nn2C,-8,10,7,0,1,12
COc1ccc2cc(C(c3nnnn3CCc3ccccc3)N3CCCC(C)C3)c(=O)[nH]c2c1 (stereo not drawn),-8,-7,87*,-2,1,-4
COCCNC(=O)Nc1ccc2nc(-c3cccs3)c(-c3cccs3)nc2c1,-7,4,47,2,4,0
CC(OC(=O)c1c2c(nc3ccccc13)/C(=C\c1ccc3c(c1)OCO3)CCC2)C(=O)Nc1ccc(S(N)(=O)=O)cc1 (stereo not drawn),12,5,8,x,4,x
C=CCSc1nc(C)c2cc(C)cc(C)c2n1,1,2,96*,1,-12,1
CC1(C(=O)Nc2cccc(Oc3ccccc3)c2)CCN1Cc1cc2ccccc2o1 (stereo not drawn),x,x,x,x,-6,x
OC(COC(c1ccc(Cl)cc1)c1ccc(Cl)cc1)CN1CCc2ccccc2C1 (stereo not drawn),-2,-10,90*,-2,-6,2
